# In the library only some 2.3% were active in any assay of this set; here they are far more common.
# TRPC4 act: activators of mouse TRPC4 channel, primary screen, Fluo4 calcium, HEK293 TRPC4beta/mu-opioid cells | Fluo4 calcium fluorescence; stronger effect = higher value | AID 2237, 2010 | actives 0.49% (n = 310,000) | Short transient receptor potential channel 4 (Mus musculus), Q9QUQ5 | B-score at 10 µM;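 active = B-score above 5 SD of library B-scores, and initial fluorescence ratio not above library mean plus 5 SD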;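 note: positive B-score marks a calcium rise read as TRPC4 activation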
#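 Technique: kinetic Fluo4 calcium fluorescence; Test system: TRPC4beta and mu-opioid receptor HEK293 stable cells; Measure: B-scored integrated calcium fluorescence ratio; Benchmarks: low control buffer alone, high control maximal DAMGO; Schedule: 45 min room-temperature Fluo4 loading, 110 s read.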
# TRPC4 potent: positive allosteric modulators of TRPC4, primary screen, cell-based, mouse TRPC4beta, HEK293 mu-opioid, Fluo-4 calcium | B-score at 10 µM | actives 0.42% (n = 310,000) | Short transient receptor potential channel 4 (Mus musculus), Q9QUQ5 | AID 2227, 2009 | DAMGO EC20, Fluo-4 Ca2+ flux; stronger effect = higher value;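 active = B-score of calcium response area above 5 SD of library B-scores, with initial fluorescence ratio within 5 SD of library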
# TRPC6 inh: mouse TRPC6 channel inhibitors, primary screen, cell-based, HEK293, membrane potential dye; B-score at 10 µM; actives 1.1% (n = 310,000); AID 2553, 2010; Short transient receptor potential channel 6 (Mus musculus), Q61143; ACh-evoked depolarization; stronger effect = lower value;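 active = B-score under library mean minus 3 SD, initial fluorescence not abnormally high, positive integrated signal ratio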;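 note: B-score derived from integrated fluorescence ratio over the kinetic read; more negative B-score means stronger inhibition of depolarization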
# TRPC4 inh: inhibitors of mouse TRPC4 channel, primary screen, Fluo4 calcium, HEK293 TRPC4beta/mu-opioid cells; DAMGO-evoked Fluo4 calcium flux; stronger effect = lower value; AID 2247, 2010; actives 0.39% (n = 300,000); Short transient receptor potential channel 4 (Mus musculus), Q9QUQ5; B-score at 10 µM;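 active = B-score over 3 SD under the library average, no early fluorescence shift, positive overall ratio signal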
#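 Assay system: HEK293 cells with stable TRPC4beta plus mu-opioid receptor expression. Dosing: single dose. Measured by: Fluo4 Ca2+ flux fluorescence. Also added: DAMGO in two steps, submaximal then maximal. Read-out: B score from integrated Fluo4 fluorescence ratio.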
# TRPC6 act: mouse TRPC6 channel activators, primary screen, cell-based, HEK293, membrane potential dye; Short transient receptor potential channel 6 (Mus musculus), Q61143; HEK293-TRPC6 membrane potential dye fluorescence; stronger effect = higher value; B-score at 10 µM; actives 0.13% (n = 310,000); AID 2550, 2010;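 active = B-score of the integrated fluorescence ratio above library mean plus 3 SD, and starting fluorescence ratio within library mean plus 5 SD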;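 note: higher score means more depolarization so channel activation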
# Numbers stand for hits; . = inactive.
SMILES,TRPC4 act,TRPC4 potent,TRPC6 inh,TRPC4 inh,TRPC6 act
CCCCN(C)CC(O)Cn1cc(/C=C/C(=O)c2cccs2)c2ccccc21 (stereo not given),.,.,.,.,.
COc1ccc(C(CNC(=O)c2cccc(NS(=O)(=O)c3ccc(Br)cc3)c2)N(C)C)cc1 (stereo not given),154,.,.,.,.
CC[C@H](NC(=O)c1c(C)c(-c2ccccc2)nc2ccccc12)c1ccccc1,.,.,.,.,13
Oc1ccc(Cl)cc1C1=NNC(c2cccs2)C1 (stereo not given),.,.,.,.,.
CCOC(=O)N1CCN(C(=O)Nc2cccc3ccccc23)CC1,.,.,.,.,.
Brc1ccccc1OCCCCCN1CCOCC1,.,11,.,.,.
c1csc(C(c2nnnn2C2CCCC2)N2CCCC3(CCCCC3)C2)c1 (stereo not given),.,.,.,.,.
CNC(=O)N(O)C1N(/N=C/c2ccc(C)cc2)C(=S)SC1(C)C (stereo not given),.,.,.,.,.
O=C1CSC(c2cccnc2)N1c1ccc(Cl)cc1 (stereo not given),.,.,.,.,.
CN(C)NC(=S)NC1(C)CCS(=O)(=O)C1 (stereo not given),.,.,.,.,.
O=C(c1ccc2ccccc2n1)N(CCO)Cc1ccccc1,.,.,.,.,.
CCCC(=O)N/C(N)=N/c1nc(C)c2cc(C)ccc2n1,.,.,.,.,.
CCCC(=O)Nc1c(-c2ccccc2)c(=O)c(C)nn1-c1ccc(Cl)cc1,78,.,.,.,.
NC(=O)C[N+]1(CC#CC(O)(c2ccccc2)c2ccccc2)CCCC1,.,.,.,.,.
Cc1ccc(NC(=O)CNCC(c2ccccc2)N(C)C)cc1F (stereo not given),147,.,.,.,.
Cc1ccc2nc(/N=C(\N)NC(=O)NC3CCCCC3)nc(C)c2c1,55,.,.,.,.
COc1ccc(C(CNC(=O)COc2ccccc2OC)N(C)C)cc1OC (stereo not given),137,.,.,.,.
CCN1C(N(C)CCc2cccs2)=N[C@@H](c2ccccc2)C(C(=O)OC)=C1C,.,.,.,-5,.
C=C(c1ccc(O)cc1)c1ccc(O)cc1,.,.,.,-6,.
CCC(=O)N1CCc2cc(OC)c(OC)cc2C1COc1ccc(F)cc1 (stereo not given),.,.,.,.,.
Cc1ccc(C(=O)c2no[n+]([O-])c2C(=O)c2ccc(C)cc2)cc1,.,29,.,.,.
N#C/C(=C\C=C\c1ccccc1)c1nc(-c2ccc(Cl)cc2)cs1,.,.,.,.,.
CCC(C)(C(=O)NC1CCCC1)N(Cc1cccs1)C(=O)c1ccccn1 (stereo not given),.,.,.,.,.
Cc1ccc(-n2nc(C(=O)NCc3ccco3)c3c4ccccc4n(C)c3c2=O)cc1,.,.,.,.,.
COc1ccc(CCNC2CCc3ccccc3C2)cc1 (stereo not given),.,.,.,.,.
SMILES,TRPC4 act,TRPC4 potent,TRPC6 inh,TRPC4 inh,TRPC6 act
COc1ccc(CN2CCNC(=O)C2CC(=O)NC2CCCC2)c(C)c1C (stereo not given),.,.,.,-6,.
CC1CCCCC1NS(=O)(=O)c1ccc(S(=O)(=O)N2CCCC2)cc1 (stereo not given),.,49,.,.,.
N#C/C(=C\c1ccc(O)c(Br)c1)C(=O)N1CCCCC1,.,.,.,.,.
S=C(NCc1ccncc1)Nc1cccc(Cl)c1,.,.,.,.,.
COc1ccc(C(=O)NC(=S)NNC(=O)COc2ccccc2)cc1,.,.,.,.,.
N=C(N)SCc1cn2ccccc2n1,.,16,.,.,.
OC(COc1ccc(Cl)cc1Cl)Cn1ccnc1 (stereo not given),.,.,.,.,.
CN(C)CCCN(C(=O)c1ccc(S(=O)(=O)N(C)C)cc1)c1nc2ccc(F)cc2s1,49,.,.,-5,.
O=C(Nc1ccc(Cl)cc1F)C1CC1,.,.,.,.,.
CCC(C)NS(=O)(=O)c1ccc(NC(=O)C2CCN(C(=O)c3ccco3)CC2)cc1 (stereo not given),.,.,.,.,.
CC(C)(C)c1cc(C(=O)CCN2CCOCC2)cc(C(C)(C)C)c1O,.,11,.,.,.
Oc1ccc(-c2[nH]ncc2-c2cnn(-c3ccccc3)c2)c(O)c1,.,.,.,-5,.
Cc1nn(C(=O)CNS(=O)(=O)c2ccccc2)c(C)c1Sc1ccc(Cl)cc1,.,.,.,-7,.
C/C(=N/Nc1ccnc2cc(Cl)ccc12)c1ccc(N)cc1,63,.,.,.,.
CC1CC(C)CN(CCCNC(=O)Cn2cccc2C(=O)c2ccccc2)C1 (stereo not given),105,.,.,.,.
CC(=C\C(=O)O)/C(=C/c1ccccc1)C(=O)O,.,.,.,.,.
CN1CCN(c2ccc([N+](=O)[O-])cc2C(=O)c2ccccc2)CC1,.,.,.,.,.
Cc1ccccc1-c1nc(CS(=O)(=O)CC(=O)NCCCN2CC(C)CC(C)C2)c(C)o1 (stereo not given),66,.,.,.,.
O=C(Nc1cnn(C23CC4CC(CC(C4)C2)C3)c1)c1cnn2cccnc12,.,73,.,.,.
CC(C)CN(C1CCS(=O)(=O)C1)S(=O)(=O)c1ccc(C(C)C)cc1 (stereo not given),.,.,.,.,.
COC(=O)C1=C(COc2ccccc2)NC(=O)NC1c1ccc2ccccc2c1 (stereo not given),45,.,.,.,.
COc1ccccc1N(CC(O)CN1CCCCC1)S(=O)(=O)c1ccc(C)cc1 (stereo not given),.,.,.,.,.
CN(C)C(CNC(=S)Nc1ccccc1)c1cccnc1 (stereo not given),75,.,.,.,.
Cc1cccc(OCC(=O)Nc2nccs2)c1C,.,.,.,.,.
COc1ccc(NS(=O)(=O)c2ccc(NS(=O)(=O)c3cccs3)cc2)cc1,.,.,.,.,.
COc1ccccc1CCc1nnc(CCC(=O)NCCCOc2cccnc2)o1,.,.,.,-6,.
CCC(=O)N1CCc2cc(Br)cc(S(=O)(=O)NCCCN(CC)Cc3ccccc3)c21,148,.,.,.,.
Cc1ccc(C(=O)N(CCCN(C)C)c2nc3ccc(Cl)cc3s2)cc1C,.,.,.,.,.

# Compound activity deposited in PubChem BioAssay by Johns Hopkins Ion Channel Center.
